# Measured values as given in ChEMBL document CHEMBL1221182, “Functional characterization of IRESes by an inhibitor of the RNA helicase eIF4A” (Nat Chem Biol, 2006).
# Active and inactive are the calls of the source. The rule behind the calls is not given here.
# Tests used:
# HeLa [1] = assay: Inhibition of protein synthesis in human HeLa cells after 50 mins by [35S]methionine metabolic labeling study; format: functional, cell-based
# HeLa [2] = assay: Inhibition of protein synthesis in human HeLa cells at 1 uM by [35S]methionine metabolic labeling study; format: functional, cell-based
# HeLa [3] = assay: Inhibition of DNA synthesis in human HeLa cells assessed as [3H] thymidine incorporation at 1 uM by scintillation counting; format: functional, cell-based
# HeLa [4] = assay: Inhibition of RNA synthesis in human HeLa cells assessed as [3H] Uridine incorporation at 1 uM by scintillation counting; format: functional, cell-based
# HeLa [5] = assay: Inhibition of protein synthesis in human HeLa cells at 1 uM after 60 mins by [35S]methionine metabolic labeling study; format: functional, cell-based
# Oryctolagus cuniculus = organism: Oryctolagus cuniculus; assay: Inhibition of 80S ribosome complex formation in rabbit reticulocyte lysate in presence of 600 uM cyclohexamide assessed as increase in unbound mRNA at 50 uM; format: functional
# In short: (§1)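 ³²P-labelled CAT mRNA was incubated 10 min in wheat germ extract or rabbit reticulocyte lysate. Additions were 600 µM cycloheximide, 1 mM GMP-PNP, and 50 µM compound or vehicle. Mixtures were sedimented through 10–30% glycerol gradients at 200,000g for 3.5 h. Fraction radioactivity was measured by scintillation counting.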
# Triticum aestivum = assay: Inhibition of 48S ribosome complex formation in wheat germ extract in presence of 1 mM GMP-PNP assessed as increase in unbound mRNA at 50 uM; format: functional; in short: as §1
# [6] = target: Eukaryotic initiation factor 4A-I (Mus musculus, UniProt P60843); assay: Inhibition of eIF4A-mediated cap-dependent protein synthesis in FF-HCV-Ren mRNA transfected Swiss mouse Krebs2 cell extract by [35S]methionine metabolic labeling study
# Chain of Eukaryotic initiation factor 4A-I (P60843 whole entry): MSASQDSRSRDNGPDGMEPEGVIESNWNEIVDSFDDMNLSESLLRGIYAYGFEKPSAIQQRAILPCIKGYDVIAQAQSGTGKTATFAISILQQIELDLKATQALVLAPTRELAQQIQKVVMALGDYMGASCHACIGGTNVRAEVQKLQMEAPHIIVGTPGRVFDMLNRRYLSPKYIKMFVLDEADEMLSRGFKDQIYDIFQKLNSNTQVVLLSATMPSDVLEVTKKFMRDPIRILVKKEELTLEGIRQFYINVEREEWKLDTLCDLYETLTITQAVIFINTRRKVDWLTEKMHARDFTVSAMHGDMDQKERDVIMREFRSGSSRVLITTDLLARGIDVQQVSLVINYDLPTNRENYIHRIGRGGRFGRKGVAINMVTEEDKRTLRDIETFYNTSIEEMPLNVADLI
# In short: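 Cell-free translation in Krebs-2 extracts programmed with capped bicistronic FF-HCV-Ren transcript: cap-dependent firefly cistron, HCV IRES-driven renilla cistron. Final mRNA 5 µg ml⁻¹, K⁺ 100 mM, compound titrated. Controls carry a matched final DMSO level. Products labeled with [³⁵S]methionine, separated by 10% SDS-PAGE, and autoradiographed. Luciferase activities are read by luminometer and expressed relative to vehicle reactions.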
# [7] = test system: Internal ribosome entry site (IRES); assay: Inhibition of HCV IRES-mediated protein synthesis in FF-HCV-Ren mRNA transfected Swiss mouse Krebs2 cell extract at 50 uM by [35S]methionine metabolic labeling study; settings: Hepacivirus hominis
# In short: (§2)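 In vitro translation in Krebs-2 extracts programmed with capped bicistronic transcripts at 5 µg ml⁻¹ mRNA and 100 mM K⁺ final. Firefly and renilla luciferase activities read by luminometer. Alternatively, [³⁵S]methionine-labelled products were run on 10% SDS gels and autoradiographed. Control reactions held the same final DMSO level as the compound reactions.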
# [8] = target: Eukaryotic initiation factor 4A-I (Oryctolagus cuniculus) (UniProt P29562); assay: Inhibition of eIF4A-mediated cap-dependent protein synthesis in rabbit reticulocyte lysate transfected with FF-HCV-Ren mRNA by [35S]methionine metabolic labeling study
# Chain of Eukaryotic initiation factor 4A-I (Oryctolagus cuniculus) (P29562 whole entry): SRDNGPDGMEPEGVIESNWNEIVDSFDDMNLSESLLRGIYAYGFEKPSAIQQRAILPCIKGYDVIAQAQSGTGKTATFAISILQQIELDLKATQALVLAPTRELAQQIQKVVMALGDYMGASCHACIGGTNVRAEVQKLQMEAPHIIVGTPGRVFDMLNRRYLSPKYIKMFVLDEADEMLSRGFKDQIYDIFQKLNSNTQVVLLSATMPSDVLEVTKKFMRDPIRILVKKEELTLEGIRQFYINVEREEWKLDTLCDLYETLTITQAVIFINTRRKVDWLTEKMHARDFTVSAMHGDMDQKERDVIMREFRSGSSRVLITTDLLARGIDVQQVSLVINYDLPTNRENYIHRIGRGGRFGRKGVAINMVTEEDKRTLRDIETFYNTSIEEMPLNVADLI
# In short: (§3)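 Rabbit reticulocyte lysate or wheat germ extract translations were run to kit instructions. Control reactions carried the same final DMSO concentration as the compound-containing reactions.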
# [9] = target: Eukaryotic initiation factor 4A (Triticum aestivum) (UniProt P41378); assay: Inhibition of eIF4A-mediated cap-dependent protein synthesis in wheat germ extract transfected with FF-HCV-Ren mRNA by [35S]methionine metabolic labeling study; in short: as §3
# Chain of Eukaryotic initiation factor 4A (Triticum aestivum) (P41378 whole entry): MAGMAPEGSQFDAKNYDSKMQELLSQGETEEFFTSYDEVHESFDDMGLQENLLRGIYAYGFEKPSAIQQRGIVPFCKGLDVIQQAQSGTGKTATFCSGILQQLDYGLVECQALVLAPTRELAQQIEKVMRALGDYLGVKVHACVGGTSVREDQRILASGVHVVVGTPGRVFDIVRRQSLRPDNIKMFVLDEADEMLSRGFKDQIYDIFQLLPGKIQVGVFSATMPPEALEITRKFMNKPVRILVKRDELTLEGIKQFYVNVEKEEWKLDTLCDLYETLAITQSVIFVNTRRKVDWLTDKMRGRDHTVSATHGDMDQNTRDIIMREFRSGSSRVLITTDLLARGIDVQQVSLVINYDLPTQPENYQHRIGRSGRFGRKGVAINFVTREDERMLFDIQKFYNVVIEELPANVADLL
# Escherichia coli = assay: Inhibition of eIF4A-mediated cap-dependent protein synthesis in Escherichia coli S30 extract transfected with FF-HCV-Ren mRNA at 50 uM by [35S]methionine metabolic labeling study
# [10] = target: Eukaryotic initiation factor 4A-I (Homo sapiens) (UniProt P60842); assay: Inhibition of eIF4A interaction with mRNA cap structure in presence of 0.6 mM m7 GDP at 50 uM by chemical cross-linking assay
# Chain of Eukaryotic initiation factor 4A-I (Homo sapiens) (P60842 whole entry): as the sequence (P60843 whole entry) above
# In short: (§4)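 Oxidized ³²P cap-labelled CAT mRNA was chemically cross-linked in reactions with 0.9 mM ATP. Protein sources were 1 µg recombinant eIF4A_I, 0.7 µg native eIF4F, or an initiation factor preparation. Competitors were 0.6 mM m⁷GDP or GDP; compound was 50 µM. Samples were RNase A-treated, resolved by SDS-PAGE, and autoradiographed.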
# [11] = target: Eukaryotic translation initiation factor 4B (Homo sapiens) (UniProt P23588); assay: Inhibition of eIF4B interaction with mRNA cap structure in presence of 0.6 mM m7GDP at 50 uM by chemical cross-linking assay; in short: as §4
# Chain of Eukaryotic translation initiation factor 4B (Homo sapiens) (P23588 whole entry): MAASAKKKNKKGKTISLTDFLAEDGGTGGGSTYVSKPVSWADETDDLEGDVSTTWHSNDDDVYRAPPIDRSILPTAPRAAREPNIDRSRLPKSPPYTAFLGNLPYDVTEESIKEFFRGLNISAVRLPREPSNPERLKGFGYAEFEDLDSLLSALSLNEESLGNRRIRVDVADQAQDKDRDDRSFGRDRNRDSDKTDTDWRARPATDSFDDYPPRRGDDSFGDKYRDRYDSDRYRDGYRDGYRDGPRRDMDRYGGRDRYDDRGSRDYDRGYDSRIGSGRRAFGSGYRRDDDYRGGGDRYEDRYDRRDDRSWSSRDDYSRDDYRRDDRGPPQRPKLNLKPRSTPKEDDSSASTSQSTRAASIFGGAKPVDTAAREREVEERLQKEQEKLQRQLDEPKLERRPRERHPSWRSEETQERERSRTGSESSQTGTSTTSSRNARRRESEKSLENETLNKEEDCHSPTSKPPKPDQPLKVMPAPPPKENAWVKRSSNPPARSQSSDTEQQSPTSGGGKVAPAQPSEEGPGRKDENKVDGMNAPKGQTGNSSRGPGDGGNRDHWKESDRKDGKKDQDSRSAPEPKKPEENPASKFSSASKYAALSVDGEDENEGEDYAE
# [12] = target: Eukaryotic translation initiation factor 4E (Homo sapiens) (UniProt P06730); assay: Inhibition of eIF4E interaction with mRNA cap structure in presence of 0.6 mM m7 GDP at 50 uM by chemical cross-linking assay; in short: as §4
# Chain of Eukaryotic translation initiation factor 4E (Homo sapiens) (P06730 whole entry): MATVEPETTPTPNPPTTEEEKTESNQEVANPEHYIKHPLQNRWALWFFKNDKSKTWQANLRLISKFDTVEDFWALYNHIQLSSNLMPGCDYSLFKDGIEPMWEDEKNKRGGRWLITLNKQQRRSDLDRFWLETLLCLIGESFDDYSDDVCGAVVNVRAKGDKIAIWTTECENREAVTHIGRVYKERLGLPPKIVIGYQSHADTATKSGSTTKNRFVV
# [13] = target: Eukaryotic initiation factor 4A-I (Homo sapiens) (UniProt P60842); assay: Inhibition of eIF4A RNA-dependent ATPase activity assessed as rate of ATP hydrolysis
# In short: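 Recombinant murine eIF4A_I (4.5 µg) was expressed in E. coli BL21(DE3) and purified by Ni-NTA and Q-Sepharose. It was incubated with 1 µM [γ-³²P]ATP and 2.5 µM poly(U). Hydrolysis was quantified by phosphorimager. Rate was plotted against compound concentration relative to 0.5% DMSO.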
# [14] = target: Eukaryotic initiation factor 4A-I (Homo sapiens) (UniProt P60842); assay: Inhibition of eIF4A-mediated helicase activity by helicase assay
# In short: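 Helicase assay used the RNA-1/11 duplex with 0.4 µM recombinant eIF4A_I and 1 mM ATP. Products were separated on gels, dried, and exposed to film at -80 °C for 12 h.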
# [15] = Inhibition of DED1-mediated helicase activity by helicase assay
# In short: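 Helicase assay used the RNA-1/11 duplex with 25 nM Ded1p and 1 mM ATP. Products were separated on gels, dried, and exposed to film at -80 °C for 12 h.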
# [16] = target: Eukaryotic initiation factor 4A-I (Mus musculus) (UniProt P60843); assay: Inhibition of eIF4A-mediated cap-dependent translation in Swiss mouse Krebs2 extract transfected with bicistronic mRNA by [35S]methionine metabolic labeling study; in short: as §2
# Chain of Eukaryotic initiation factor 4A-I (Mus musculus) (P60843 whole entry): as the sequence (P60843 whole entry) above
# Nucleic Acid [17] = assay: Inhibition of polio virus IRES-mediated translation in Swiss mouse Krebs2 extract transfected with bicistronic mRNA by [35S]methionine metabolic labeling study; settings: Enterovirus C; in short: as §2
# Nucleic Acid [18] = assay: Inhibition of EMCV IRES-mediated translation in Swiss mouse Krebs2 extract transfected with bicistronic mRNA by [35S]methionine metabolic labeling study; settings: Encephalomyocarditis virus; in short: as §2
# Nucleic Acid [19] = assay: Inhibition of CrPV IRES-mediated translation in Swiss mouse Krebs2 extract transfected with bicistronic mRNA by [35S]methionine metabolic labeling study; in short: as §2
# HeLa [20] = assay: Growth inhibition of human HeLa cells at 80 nM after 24 hrs; format: functional, cell-based
# [21] = target: Eukaryotic initiation factor 4A-I (Mus musculus) (UniProt P60843); assay: Inhibition of eIF4A-mediated cap-dependent protein synthesis in Swiss mouse Krebs2 extract transfected with FF-HCV-Ren mRNA in presence of recombinant eIF4AIf by [35S]methionine metabolic labeling study
# In short: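 Krebs-2 translation programmed with FF-HCV-Ren mRNA at 5 µg ml⁻¹ mRNA and 100 mM K⁺ final. Conditions were 0.4 µM compound or 0.004% DMSO, with or without 2.2 µM recombinant eIF4A_If. [³⁵S]methionine products were resolved by SDS-PAGE and autoradiographed. Translational efficiency was taken relative to luciferase from vehicle controls. Three experiments; s.e.m.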
# HeLa [22] = assay: Disruption of polyribosmes in human HeLa cells at 1 uM after 20 mins; format: functional, cell-based
# [23] = target: Eukaryotic initiation factor 4A-I (Homo sapiens) (UniProt P60842); assay: Inhibition of eIF4A RNA binding activity in presence of 0.6 mM m7GDP at 50 uM; in short: as §4
# [24] = target: Eukaryotic translation initiation factor 4E (Homo sapiens) (UniProt P06730); assay: Inhibition of eIF4E RNA binding activity in presence of 0.6 mM m7GDP at 50 uM; in short: as §4
# [25] = target: Eukaryotic initiation factor 4A-I (Homo sapiens) (UniProt P60842); assay: Inhibition of eIF4A binding to 32p cap-labeled mRNA at 50 uM; in short: as §4
# Nucleic Acid [26] = assay: Inhibition of PTV-1 IRES-mediated translation in Swiss mouse Krebs2 extract transfected with bicistronic mRNA by [35S]methionine metabolic labeling study; settings: Porcine teschovirus 1; in short: as §2
# [27] = target: Eukaryotic initiation factor 4A-I (Homo sapiens) (UniProt P60842); assay: Induction of eIF4A to [alpha-32P]ATP cross linking relative to control
# In short: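 [α-³²P]ATP (2.5 µCi) was UV cross-linked to 1 µg recombinant eIF4A_I or 0.7 µg native eIF4F, with 0.5% DMSO or 50 µM compound. Samples were run on SDS-PAGE and autoradiographed at -70 °C for 12 h. Four experiments.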
smiles,measurement,setting,value
C[C@H]1C[C@@]2(O[C@H]3C[C@H]4[C@@H]5CC[C@H]6C[C@H](O)CC[C@]6(C)[C@H]5[C@@H](O)C[C@]4(C)[C@H]3[C@@]2(C)O)OC1(C)C [HIPPURISTANOL],inhibition,HeLa [1],Active
same,inhibition,HeLa [2],Active
same,inhibition,HeLa [3],Active
same,inhibition,HeLa [4],Active
same,inhibition,HeLa [5],Active
same,inhibition,Oryctolagus cuniculus,Active
same,inhibition,Triticum aestivum,Active
same,IC50,[6],400 nM
same,inhibition,[7],inactive
same,inhibition,[8],Active
same,inhibition,[9],Active
same,inhibition,Escherichia coli,Active
same,inhibition,[10],Active
same,inhibition,[11],Active
same,inhibition,[12],inactive
same,inhibition,[13],Active
same,inhibition,[14],Active
same,inhibition,[15],inactive
same,inhibition,[16],Active
same,inhibition,Nucleic Acid [17],Active
same,inhibition,Nucleic Acid [18],Active
same,inhibition,Nucleic Acid [19],inactive
same,inhibition,HeLa [20],Active
same,inhibition,[21],Active
same,inhibition,HeLa [22],Active
same,inhibition,[23],Active
same,inhibition,[24],inactive
same,inhibition,[25],Active
same,inhibition,Nucleic Acid [26],Active
same,fold change (FC),[27],2
